According to ChEMBL document CHEMBL4402581, “Monohydrazone Based G-Quadruplex Selective Ligands Induce DNA Damage and Genome Instability in Human Cancer Cells” (J Med Chem, 2020):
Calls of active or inactive are those of the source. No cut-off for these calls is given here.

Experiments:
Quadruplex DNA [1] = test: Stabilization of G4 quadruplex DNA in human U2OS cells assessed as colocalization of TRF2/[…] foci at 2 uM incubated for 24 hrs by immunofluorescence microscopy (reference value: 18.4 +/- 2.81%); assay type: cell-based
Quadruplex DNA [2] = test: Binding affinity at FAM/TAMRA-tagged parallel Tel21 G4 quadruplex DNA assessed as melting temperature at 2 uM in presence of 25 fold excess duplex DNA by FRET melting assay (reference value: 55.4 +/- 0.2 degreeC); assay type: nucleic-acid assay
In short: (§1)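 Dual FAM/TAMRA-labelled oligos (0.2 μM) in 20 mM K phosphate pH 7.0 with 5 mM KCl, annealed 90 °C 5 min, slow-cooled overnight, held 4 °C 24 h. The Tel21 parallel form was annealed at high DNA concentration. Ligand 2 μM. Unlabelled ds12 duplex competitor at 0, 5 or 10 μM final. Tm was read from FRET melting curves.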

HeLa [3] = test: Cytotoxicity against human HeLa cells assessed as reduction in cell viability incubated for 1 hr followed by 48 hrs of recovery in drug free medium by MTT assay; assay type: functional, cell-based
In short: (§2)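 Cells grown in DMEM with 10% FBS and 1% glutamine at 37 °C, 5% CO2, and seeded 25 × 10^4 per well. Treatment began 24 h after seeding and lasted 1 or 24 h, followed by 48 h in drug-free medium. MTT was added for 1 h at 37 °C, then DMSO solubilization and absorbance at 595 nm. IC50 came from linear regression; two independent experiments, each in triplicate.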

[4] = Displacement of Thiazole orange from hairpin duplex DNA incubated for 3 mins by spectrofluorimetry
In short: (§3)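 Pre-folded DNA (0.25 μM) in K phosphate/KCl buffer was mixed with thiazole orange: 0.50 μM for G4s, 0.75 μM for duplex. Ligand was added stepwise from 0.5 to 10 equiv, with 3 min equilibration at 20 °C after each addition. Excitation 495 nm; emission read at 543 nm. Displacement % = 100 − (F/F0 × 100). DC50 is the concentration giving 50% displacement.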

Quadruplex DNA [5] = test: Displacement of Thiazole orange from parallel Tel23 G4 quadruplex DNA incubated for 3 mins by spectrofluorimetry relative to control; assay type: nucleic-acid assay; in short: as §3
[6] = Effect on hairpin-duplex DNA architecture at 10 mol.equiv by circular dichroism spectral analysis
In short: (§4)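 CD spectra of 15 μM G4s or 30 μM hairpin in 20 mM K phosphate pH 7.0 with 5 mM KCl, after annealing. Recorded at 20 °C over 230–360 nm, three scans averaged, buffer baseline subtracted. Ligand was added at 10 mol equiv to the folded DNA from a 10 mM DMSO stock.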

Quadruplex DNA [7] = test: Binding affinity at FAM/TAMRA-tagged c-Kit2 G4 quadruplex DNA assessed as melting temperature at 2 uM in presence of 25 fold excess duplex DNA by FRET melting assay (reference value: 69.7 +/- 0.3 degreeC); assay type: nucleic-acid assay; in short: as §1
Quadruplex DNA [8] = test: Displacement of Thiazole orange from c-Kit2 G4 quadruplex DNA incubated for 3 mins by spectrofluorimetry relative to control; assay type: nucleic-acid assay; in short: as §3
Quadruplex DNA [9] = test: Effect on c-Kit2 G4 quadruplex DNA architecture at 10 mol.equiv by circular dichroism spectral analysis; assay type: nucleic-acid assay; in short: as §4
Quadruplex DNA [10] = test: Stabilization of human Tel23 G4 quadruplex DNA assessed as change in melting temperature at 10 mol.equiv by circular dichroism melting assay; assay type: nucleic-acid assay
In short: (§5)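 CD melting from 20 to 100 °C at 1 °C/min, monitored at 264 nm (c-Kit1, c-Kit2, c-Myc, Tel23-p), 287 nm (Tel23-h) or 280 nm (hairpin). Ligand was at 10 mol equiv with folded DNA (15 μM G4, 30 μM hairpin). ΔTm is Tm with ligand minus Tm without, from curve fits, averaged over triplicates.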

Quadruplex DNA [11] = test: Displacement of Thiazole orange from parallel Tel23 G4 quadruplex DNA incubated for 3 mins by spectrofluorimetry; assay type: nucleic-acid assay; in short: as §3
Quadruplex DNA [12] = test: Stabilization of G4 quadruplex DNA in human U2OS cells assessed as TRF2 foci per cell at 2 uM incubated for 24 hrs by immunofluorescence microscopy (reference value: 15.8 +/- 2.6%); assay type: cell-based
HeLa [13] = test: Cytotoxicity against human HeLa cells assessed as reduction in cell viability incubated for 24 hrs followed by 48 hrs of recovery in drug free medium by MTT assay; assay type: functional, cell-based; in short: as §2
Quadruplex DNA [14] = test: Effect on human Tel23 G4 quadruplex DNA architecture at 10 mol.equiv by circular dichroism spectral analysis; assay type: nucleic-acid assay; in short: as §4
Quadruplex DNA [15] = test: Stabilization of G4 quadruplex DNA in human U2OS cells assessed as change in size of BG4 foci at 2 uM incubated for 24 hrs by immunofluorescence microscopy; assay type: cell-based
Quadruplex DNA [16] = test: Stabilization of c-Kit2 G4 quadruplex DNA assessed as change in melting temperature at 10 mol.equiv by circular dichroism melting assay; assay type: nucleic-acid assay; in short: as §5
Quadruplex DNA [17] = test: Stabilization of parallel Tel23 G4 quadruplex DNA assessed as change in melting temperature at 10 mol.equiv by circular dichroism melting assay; assay type: nucleic-acid assay; in short: as §5
U2OS [18] = test: Cytotoxicity against human U2OS cells assessed as reduction in cell viability incubated for 24 hrs followed by 48 hrs of recovery in drug-free medium by MTT assay; assay type: functional, cell-based; in short: as §2
Quadruplex DNA [19] = test: Stabilization of G4 quadruplex DNA in human U2OS cells assessed as increase in number of G4 foci at 2 uM incubated for 24 hrs by immunofluorescence microscopy; assay type: cell-based
Quadruplex DNA [20] = test: Stabilization of c-Myc G4 quadruplex DNA assessed as change in melting temperature at 10 mol.equiv by circular dichroism melting assay; assay type: nucleic-acid assay; in short: as §5
Quadruplex DNA [21] = test: Effect on c-Kit1 G4 quadruplex DNA architecture at 10 mol.equiv by circular dichroism spectral analysis; assay type: nucleic-acid assay; in short: as §4
[22] = Stabilization of hairpin-duplex DNA assessed as change in melting temperature at 10 mol.equiv by circular dichroism melting assay; in short: as §5
Quadruplex DNA [23] = test: Effect on parallel Tel23 G4 quadruplex DNA architecture at 10 mol.equiv by circular dichroism spectral analysis; assay type: nucleic-acid assay; in short: as §4
Quadruplex DNA [24] = test: Effect on c-Myc G4 quadruplex DNA architecture at 10 mol.equiv by circular dichroism spectral analysis; assay type: nucleic-acid assay; in short: as §4
Quadruplex DNA [25] = test: Binding affinity at FAM/TAMRA-tagged c-Kit2 G4 quadruplex DNA assessed as melting temperature at 2 uM by FRET melting assay (reference value: 69.7 +/- 0.3 degreeC); assay type: nucleic-acid assay; in short: as §1
U2OS [26] = test: Induction of DNA:RNA hybrid formation in human U2OS cells assessed as increase in R loop formation at 10 uM incubated for 30 mins by S9.6 immunofluorescence microscopy; assay type: functional, cell-based
In short: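 U2OS cells were treated at 10 μM for 5–60 min, 24 h after seeding, then fixed in cold methanol and permeabilized with acetone. Stained with S9.6 antibody and anti-nucleolin. The nucleolar signal was subtracted from total nuclear S9.6 fluorescence, and values were normalized to the untreated mean; two biological replicates.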

Quadruplex DNA [27] = test: Stabilization of c-Kit1 G4 quadruplex DNA assessed as change in melting temperature at 10 mol.equiv by circular dichroism melting assay; assay type: nucleic-acid assay; in short: as §5
Quadruplex DNA [28] = test: Displacement of Thiazole orange from c-Kit2 G4 quadruplex DNA incubated for 3 mins by spectrofluorimetry; assay type: nucleic-acid assay; in short: as §3

Molecule CC(C)(C)c1cc(/C=N/NC(=N)N)c(O)c(/C=C2/C(=O)Nc3c2ccc2ccccc32)c1.Cl has an Activity (Quadruplex DNA [1]) of 16.4%, a Tm (Quadruplex DNA [2]) of 67.7 °C and an IC50 (HeLa [3]) of 3.94 µM. For the same molecule, the DC50 [4] was 8.57 µM, the inhibition (Quadruplex DNA [5]) was 80% and the Activity [6] was “inactive”. For the same molecule, the Tm (Quadruplex DNA [7]) was 76.4 °C, the inhibition (Quadruplex DNA [8]) was 100% and the Activity (Quadruplex DNA [9]) was “inactive”. It also gave a ΔTm (Quadruplex DNA [10]) of under 2 °C, a DC50 (Quadruplex DNA [11]) of 480 nM and an Activity (Quadruplex DNA [12]) of 15%. For the same molecule, the IC50 (HeLa [13]) was 750 nM, the Activity (Quadruplex DNA [14]) was “inactive” and the Activity (Quadruplex DNA [15]) was “inactive”. For the same molecule, the Activity (Quadruplex DNA [16]) was “Active”, the Activity (Quadruplex DNA [17]) was “Active” and the IC50 (U2OS [18]) was 2060 nM. For the same molecule, the Activity (Quadruplex DNA [19]) was “Active”, the Activity (Quadruplex DNA [20]) was “Active” and the Activity (Quadruplex DNA [21]) was “inactive”. For the same molecule, the Activity [22] was “Active”, the Activity (Quadruplex DNA [23]) was “inactive” and the Activity (Quadruplex DNA [24]) was “inactive”. The Tm (Quadruplex DNA [25]) was 77.9 °C, the Activity (U2OS [26]) was “Active” and the Activity (Quadruplex DNA [27]) was “Active”. The DC50 (Quadruplex DNA [28]) was 7.8 µM.
